Experimental data gathered from unrelated publications.
Lines come from different studies, so protocols differ.
Cell line: MCF7
Effect on: cell growth or viability

O=C(NCc1ccc(C(F)(F)F)cc1)c1cn(Cc2ccc(Cl)cc2)c2ccc(Oc3ccccc3)cc2c1=O  IC50 (MTT; 48 h): 109000 nM
N.N.[Cl][Pt][Cl]  IC50 (MTT; 48 h): 2000 nM
COc1c(C)c2c(c(O)c1C/C=C(\C)CCC(=O)O)C(=O)OC2  IC50: 741 nM
CC[C@@]1(O)C(=O)OCc2c1cc1n(c2=O)Cc2cc3ccccc3nc2-1  IC50 (SRB; 48 h): 67 nM
N.N.[Cl][Pt][Cl]  IC50 (MTT): 46100 nM
CC(=O)N[C@H]1[C@@H](O[C@@H]2O[C@H](C[C@@H](O)[C@H]3O[C@@H](n4ccc(=O)[nH]c4=O)[C@H](O)[C@@H]3O)[C@H](O)[C@H](O)[C@H]2NC(=O)/C=C/CCCCCCCCCC(C)C)O[C@H](CO)[C@@H](O)[C@@H]1O  IC50 (WST-1): 520 nM
O=C(NCc1ccc(C(F)(F)F)cc1)c1cn(Cc2ccc(F)cc2)c2ccc(Oc3ccccc3)cc2c1=O  IC50 (MTT; 48 h): 183000 nM
c1ccc([Se][Au]=[c]2n(C3CCCCC3)ccn2C2CCCCC2)cc1  IC50 (crystal violet): 1000 nM
CC[C@H](C)[C@@H]([C@@H](CC(=O)N1CCC[C@H]1[C@H](OC)[C@@H](C)C(=O)N[C@H](C)[C@@H](O)c1ccccc1)OC)N(C)C(=O)[C@@H](NC(=O)[C@@H](NC)C(C)C)C(C)C  IC50 (CCK-8): 10.7 nM
CC(=O)c1c(C)c2cnc(Nc3ccc(C4CCN(CCS(C)(=O)=O)CC4)cn3)nc2n(C2CCCC2)c1=O  IC50 (ATP luminescence; 72 h): 143 nM
Cc1ccc(CNC(=O)c2cn(Cc3ccc(Cl)cc3)c3ccc(Oc4ccccc4)cc3c2=O)cc1  IC50 (MTT; 24 h): > 500000 nM
C#CCn1c(C(=O)/C=C/c2ccc(F)cc2)nc2ccccc21  IC50 (LDH; 48 h): 2480 nM
O=C(NCc1ccc(Cl)cc1)c1cn(Cc2ccc(Cl)cc2)c2ccc(Oc3ccccc3)cc2c1=O  IC50 (MTT; 24 h): 481000 nM
N.N.[Cl][Pt][Cl]  IC50 (MTT; 72 h): 61600 nM
O=C(NCc1ccc(F)cc1)c1cn(Cc2ccc(F)cc2)c2ccc(Oc3ccccc3)cc2c1=O  IC50 (MTT; 48 h): 327000 nM
Fc1ccc2c(-c3nc(Cc4ccccc4)cs3)nn(Cc3ccc(Cl)cc3Cl)c2c1  IC50 (48 h): 32900 nM
